Data reported in ChEMBL document CHEMBL2384906, “Biological activity, design, synthesis and structure activity relationship of some novel derivatives of curcumin containing sulfonamides” (Eur J Med Chem, 2013).
In brackets after ≈: the same amount, converted by molar mass. Activity calls are given as the source filed them. The rule behind the calls is not given here.

Tests used:
Aspergillus niger [1] = assay: Antifungal activity against Aspergillus niger MTCC 1108 assessed as zone of inhibition at 80 uM after 48 hrs by disc diffusion method; assay type: functional; conditions: MTCC 1108, 48 h, read-out: IZ
How it was run: (§1)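 Spores from 4-day potato dextrose agar cultures, suspended in sterile water at 1.5 × 10⁵ CFU/mL. 0.2 mL was spread on potato dextrose agar. 5 mm filter-paper discs soaked with test compound were laid on the lawn. Incubation was 48 h at 28 °C, then the inhibition zone was measured in mm. Fluconazole was the positive control and acetone the negative control.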

Escherichia coli [2] = assay: Antimicrobial activity against Escherichia coli ATCC 35218 after 24 hrs by broth micro serial dilution method; assay type: functional; conditions: ATCC 35218, 24 h
How it was run: (§2)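 This was broth microdilution in autoclaved Mueller-Hinton broth. 150 µL of compound per well was serially diluted […], and 50 µL of test organism was added. Plates were incubated 24 h at 37 °C and optical density was read.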

Escherichia coli [3] = assay: Antimicrobial activity against Escherichia coli ATCC 35218 assessed as diameter of inhibition zone at 20 uM after 24 hrs by Kirby -Baur disc diffusion method; assay type: functional
How it was run: (§3)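 Kirby-Bauer disc diffusion was used. Acetone stocks (160 µM) were serially doubled down to 80, 40 and 20 µM. 4 µL of each went onto 5 mm sterile paper discs, which were dried 30 min at 50 °C. Inoculum was 1.5 × 10⁸ CFU/mL diluted to 3 × 10² CFU/mL, and 50 µL was spread on Mueller-Hinton agar. After 24 h at 37 °C the inhibition-zone diameter was measured. Ciprofloxacin served as positive control.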

Pseudomonas aeruginosa [4] = assay: Antimicrobial activity against Pseudomonas aeruginosa ATCC 15499 assessed as diameter of inhibition zone at 40 uM after 24 hrs by Kirby -Baur disc diffusion method; assay type: functional; conditions: ATCC 15499, 24 h, read-out: DIZ; how it was run: as §3
Pseudomonas aeruginosa [5] = assay: Antimicrobial activity against Pseudomonas aeruginosa ATCC 15499 after 24 hrs by broth micro serial dilution method; assay type: functional; conditions: ATCC 15499, 24 h; how it was run: as §2
QG-56 = assay: Cytotoxicity against human QG56 cells after 24 hrs by MTT assay; assay type: functional, cell-based
How it was run: (§4)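 The MTT assay seeded 5 × 10⁴ cells per well and grew them 24 h in RPMI 1640 with compound at 2.5–200 µM. Medium without cells was the blank and adriamycin the positive control. MTT was added for 4 h at 37 °C, formazan was solubilised, and absorbance was read at 570 nm. IC50 is the concentration that cuts viability 50% against untreated cells.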

Aspergillus flavus [6] = assay: Antifungal activity against Aspergillus flavus MTCC 1021 assessed as zone of inhibition at 80 uM after 48 hrs by disc diffusion method; assay type: functional; conditions: MTCC 1021, 48 h, read-out: IZ; how it was run: as §1
Aspergillus niger [7] = assay: Antifungal activity against Aspergillus niger MTCC 1108 assessed as zone of inhibition at 40 uM after 48 hrs by disc diffusion method; assay type: functional; how it was run: as §1
Bacillus cereus [8] = assay: Antimicrobial activity against Bacillus cereus MTCC 7350 after 24 hrs by broth micro serial dilution method; assay type: functional; conditions: MTCC 7350, 24 h; how it was run: as §2
Bacillus cereus [9] = assay: Antimicrobial activity against Bacillus cereus MTCC 7350 assessed as diameter of inhibition zone at 80 uM after 24 hrs by Kirby -Baur disc diffusion method; assay type: functional; conditions: MTCC 7350, 24 h, read-out: DIZ; how it was run: as §3
Curvularia lunata [10] = assay: Antifungal activity against Curvularia lunata MTCC 581 assessed as zone of inhibition at 20 uM after 48 hrs by disc diffusion method; assay type: functional; conditions: MTCC 581, 48 h, read-out: IZ; how it was run: as §1
Staphylococcus aureus [11] = assay: Antimicrobial activity against Staphylococcus aureus ATCC 11632 assessed as diameter of inhibition zone at 20 uM after 24 hrs by Kirby -Baur disc diffusion method; assay type: functional; how it was run: as §3
Aspergillus flavus [12] = assay: Antifungal activity against Aspergillus flavus MTCC 1021 after 48 hrs; assay type: functional; conditions: MTCC 1021, 48 h
Aspergillus flavus [13] = assay: Antifungal activity against Aspergillus flavus MTCC 1021 assessed as zone of inhibition at 20 uM after 48 hrs by disc diffusion method; assay type: functional; how it was run: as §1
Salmonella typhi [14] = assay: Antimicrobial activity against Salmonella typhi ATCC 23564 assessed as diameter of inhibition zone at 40 uM after 24 hrs by Kirby -Baur disc diffusion method; assay type: functional; conditions: Salmonella enterica subsp. enterica serovar Typhi
Curvularia lunata [15] = assay: Antifungal activity against Curvularia lunata MTCC 581 after 48 hrs; assay type: functional; conditions: MTCC 581, 48 h
Trichoderma viride [16] = assay: Antifungal activity against Trichoderma viride MTCC 1107 assessed as zone of inhibition at 80 uM after 48 hrs by disc diffusion method; assay type: functional; conditions: MTCC 1107, 48 h, read-out: IZ; how it was run: as §1
Aspergillus niger [17] = assay: Antifungal activity against Aspergillus niger MTCC 1108 assessed as zone of inhibition at 20 uM after 48 hrs by disc diffusion method; assay type: functional; how it was run: as §1
Curvularia lunata [18] = assay: Antifungal activity against Curvularia lunata MTCC 581 assessed as zone of inhibition at 40 uM after 48 hrs by disc diffusion method; assay type: functional; conditions: MTCC 581, 48 h, read-out: IZ; how it was run: as §1
Staphylococcus aureus [19] = assay: Antimicrobial activity against Staphylococcus aureus ATCC 11632 after 24 hrs by broth micro serial dilution method; assay type: functional; conditions: ATCC 11632, 24 h; how it was run: as §2
Staphylococcus aureus [20] = assay: Antimicrobial activity against Staphylococcus aureus ATCC 11632 assessed as diameter of inhibition zone at 40 uM after 24 hrs by Kirby -Baur disc diffusion method; assay type: functional; how it was run: as §3
Aspergillus niger [21] = assay: Antifungal activity against Aspergillus niger MTCC 1108 after 48 hrs; assay type: functional; conditions: MTCC 1108, 48 h
HeLa = assay: Cytotoxicity against human HeLa cells after 24 hrs by MTT assay; assay type: functional, cell-based; how it was run: as §4
Pseudomonas aeruginosa [22] = assay: Antimicrobial activity against Pseudomonas aeruginosa ATCC 15499 assessed as diameter of inhibition zone at 80 uM after 24 hrs by Kirby -Baur disc diffusion method; assay type: functional; conditions: ATCC 15499, 24 h, read-out: DIZ; how it was run: as §3
Salmonella typhi [23] = assay: Antimicrobial activity against Salmonella typhi ATCC 23564 after 24 hrs by broth micro serial dilution method; assay type: functional, Salmonella enterica subsp. enterica serovar Typhi; conditions: Salmonella enterica, ATCC 23564, 24 h
HCT-116 = assay: Cytotoxicity against human HCT116 cells after 24 hrs by MTT assay; assay type: functional, cell-based; how it was run: as §4
HepG2 = assay: Cytotoxicity against human HepG2 cells after 24 hrs by MTT assay; assay type: functional, cell-based; how it was run: as §4
Escherichia coli [24] = assay: Antimicrobial activity against Escherichia coli ATCC 35218 assessed as diameter of inhibition zone at 80 uM after 24 hrs by Kirby -Baur disc diffusion method; assay type: functional; conditions: ATCC 35218, 24 h, read-out: DIZ; how it was run: as §3
Pseudomonas aeruginosa [25] = assay: Antimicrobial activity against Pseudomonas aeruginosa ATCC 15499 assessed as diameter of inhibition zone at 20 uM after 24 hrs by Kirby -Baur disc diffusion method; assay type: functional; how it was run: as §3
Mus musculus = assay: Antiinflammatory activity in mouse assessed as inhibition of carrageenan-induced increase in paw volume at 200 mg/kg administered 1 hr prior to carrageenan challenge measured after 3 hrs relative to control; assay type: functional
How it was run: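 Mice were fasted 2 h and placed in groups of five. Controls received saline i.p. Phenylbutazone was given at 100 mg/kg i.p., curcumin at 200 mg/kg i.p., and derivatives at 200 mg/kg. After 1 h, 0.1 mL of 1% carrageenan in saline was injected subplantar into the right hind paw. Paw volume was followed by plethysmometer for 3 h, and % inhibition was calculated as (Vc − Vt)/Vc × 100.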

Trichoderma viride [26] = assay: Antifungal activity against Trichoderma viride MTCC 1107 after 48 hrs; assay type: functional; conditions: MTCC 1107, 48 h
Trichoderma viride [27] = assay: Antifungal activity against Trichoderma viride MTCC 1107 assessed as zone of inhibition at 20 uM after 48 hrs by disc diffusion method; assay type: functional; conditions: MTCC 1107, 48 h, read-out: IZ; how it was run: as §1
Aspergillus flavus [28] = assay: Antifungal activity against Aspergillus flavus MTCC 1021 assessed as zone of inhibition at 40 uM after 48 hrs by disc diffusion method; assay type: functional; conditions: MTCC 1021, 48 h, read-out: IZ; how it was run: as §1
Staphylococcus aureus [29] = assay: Antimicrobial activity against Staphylococcus aureus ATCC 11632 assessed as diameter of inhibition zone at 80 uM after 24 hrs by Kirby -Baur disc diffusion method; assay type: functional; conditions: ATCC 11632, 24 h, read-out: DIZ; how it was run: as §3
Salmonella typhi [30] = assay: Antimicrobial activity against Salmonella typhi ATCC 23564 assessed as diameter of inhibition zone at 80 uM after 24 hrs by Kirby -Baur disc diffusion method; assay type: functional, Salmonella enterica subsp. enterica serovar Typhi; conditions: Salmonella enterica, ATCC 23564, 24 h; read-out: DIZ
Curvularia lunata [31] = assay: Antifungal activity against Curvularia lunata MTCC 581 assessed as zone of inhibition at 80 uM after 48 hrs by disc diffusion method; assay type: functional; conditions: MTCC 581, 48 h, read-out: IZ; how it was run: as §1
Salmonella typhi [32] = assay: Antimicrobial activity against Salmonella typhi ATCC 23564 assessed as diameter of inhibition zone at 20 uM after 24 hrs by Kirby -Baur disc diffusion method; assay type: functional; conditions: Salmonella enterica subsp. enterica serovar Typhi
Bacillus cereus [33] = assay: Antimicrobial activity against Bacillus cereus MTCC 7350 assessed as diameter of inhibition zone at 40 uM after 24 hrs by Kirby -Baur disc diffusion method; assay type: functional; how it was run: as §3
Trichoderma viride [34] = assay: Antifungal activity against Trichoderma viride MTCC 1107 assessed as zone of inhibition at 40 uM after 48 hrs by disc diffusion method; assay type: functional; conditions: MTCC 1107, 48 h, read-out: IZ; how it was run: as §1
Escherichia coli [35] = assay: Antimicrobial activity against Escherichia coli ATCC 35218 assessed as diameter of inhibition zone at 40 uM after 24 hrs by Kirby -Baur disc diffusion method; assay type: functional; how it was run: as §3
Bacillus cereus [36] = assay: Antimicrobial activity against Bacillus cereus MTCC 7350 assessed as diameter of inhibition zone at 20 uM after 24 hrs by Kirby -Baur disc diffusion method; assay type: functional; how it was run: as §3

Structure (SMILES): COc1cc(/C=C/C(=O)C(/N=N/c2ccc(S(=O)(=O)Nc3cc(C)on3)cc2)=C(O)/C=C/c2ccc(O)c(OC)c2)ccc1O
- zone of inhibition at 80 µM (Aspergillus niger [1]): 12 mm
- MIC (Escherichia coli [2]): > 80 µM
- diameter of the inhibition zone (DIZ) (Escherichia coli [3]): inactive
- zone of inhibition at 40 µM (Pseudomonas aeruginosa [4]): 9 mm
- MIC (Pseudomonas aeruginosa [5]): > 80 µM
- IC50 (QG-56): Not Active
- zone of inhibition at 80 µM (Aspergillus flavus [6]): 10 mm
- inhibition zone (IZ) (Aspergillus niger [7]): inactive
- MIC (Bacillus cereus [8]): > 80 µM
- zone of inhibition at 80 µM (Bacillus cereus [9]): 9 mm
- zone of inhibition at 20 µM (Curvularia lunata [10]): 9 mm
- diameter of the inhibition zone (DIZ) (Staphylococcus aureus [11]): inactive
- MIC (Aspergillus flavus [12]): 80 µM (≈ 50.6 µg/mL)
- inhibition zone (IZ) (Aspergillus flavus [13]): inactive
- diameter of the inhibition zone (DIZ) (Salmonella typhi [14]): inactive
- MIC (Curvularia lunata [15]): 80 µM (≈ 50.6 µg/mL)
- zone of inhibition at 80 µM (Trichoderma viride [16]): 13 mm
- inhibition zone (IZ) (Aspergillus niger [17]): inactive
- zone of inhibition at 40 µM (Curvularia lunata [18]): 11 mm
- MIC (Staphylococcus aureus [19]): > 80 µM
- diameter of the inhibition zone (DIZ) (Staphylococcus aureus [20]): inactive
- MIC (Aspergillus niger [21]): > 80 µM
- IC50 (HeLa): > 100 µM
- zone of inhibition at 80 µM (Pseudomonas aeruginosa [22]): 9 mm
- MIC (Salmonella typhi [23]): > 80 µM
- IC50 (HCT-116): Not Active
- IC50 (HepG2): Not Active
- zone of inhibition at 80 µM (Escherichia coli [24]): 11 mm
- diameter of the inhibition zone (DIZ) (Pseudomonas aeruginosa [25]): inactive
- inhibition in vivo at 200 mg/kg (Mus musculus): 14.5%
- MIC (Trichoderma viride [26]): 80 µM (≈ 50.6 µg/mL)
- zone of inhibition at 20 µM (Trichoderma viride [27]): 9 mm
- zone of inhibition at 40 µM (Aspergillus flavus [28]): 9 mm
- zone of inhibition at 80 µM (Staphylococcus aureus [29]): 9 mm
- zone of inhibition at 80 µM (Salmonella typhi [30]): 9 mm
- zone of inhibition at 80 µM (Curvularia lunata [31]): 13 mm
- diameter of the inhibition zone (DIZ) (Salmonella typhi [32]): inactive
- diameter of the inhibition zone (DIZ) (Bacillus cereus [33]): inactive
- zone of inhibition at 40 µM (Trichoderma viride [34]): 11 mm
- diameter of the inhibition zone (DIZ) (Escherichia coli [35]): inactive
- diameter of the inhibition zone (DIZ) (Bacillus cereus [36]): inactive
